Laboratory results as given in ChEMBL document CHEMBL1151968, “Ceramide and cerebrosides from the octocoral Sarcophyton ehrenbergi” (2009).
Calls of active or inactive are those of the source. The rule behind the calls is not given here.

How the values were obtained:
RAW264.7 [1] = assay: Antiinflammatory activity in mouse RAW264.7 cells assessed as reduction of LPS-induced iNOS protein level at 10 uM by immunoblot analysis relative to control; format: functional; design: scale not given: the % may be the effect or the level left
How it was run: (§1)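 Murine RAW 264.7 macrophages stimulated with E. coli LPS (0.01 μg/mL) for 16 h with or without sample (10 μM). Lysates from cells washed in ice-cold PBS; equal protein run on SDS-PAGE, transferred to PVDF, probed with anti-iNOS or anti-COX-2 (1:1000, 180 min); β-actin blotted. Band intensity expressed relative to LPS-alone group (100%); mean ± SEM, n = 5.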

Serratia marcescens = assay: Antibacterial activity against Serratia marcescens ATCC 25419 at […]; format: functional, organism-based
How it was run: (§2)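 Agar-overlay disk diffusion. Strains grown in LB broth 24 h at 37 °C; 0.3 mL broth culture in 2.7 mL LB soft agar (0.7%) poured over LB hard agar (1.5%). 8 mm paper disks loaded with 10 μL of 2 μg/μL sample; ampicillin (5 μg/μL) positive control, solvent negative control. Plates incubated 37 °C, 24 h, then inhibition assessed.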

Shigella sonnei = assay: Antibacterial activity against Shigella sonnei ATCC 11060 at […]; format: functional, organism-based; how it was run: as §2
Klebsiella aerogenes = assay: Antibacterial activity against Enterobacter aerogenes ATCC 13048 at […]; format: functional, organism-based; how it was run: as §2
RAW264.7 [2] = assay: Antiinflammatory activity in mouse RAW264.7 cells assessed as reduction of LPS-induced COX2 protein level at 10 uM by immunoblot analysis relative to control; format: functional; how it was run: as §1
[3] = system: Salmonella enterica subsp. enterica; assay: Antibacterial activity against Salmonella enteritidis ATCC 13076 at […]; format: functional, organism-based; details: Salmonella enterica subsp. enterica serovar Enteritidis; how it was run: as §2

| SMILES | Activity (RAW264.7 [1]) | Activity (Serratia marcescens) | Activity (Shigella sonnei) | Activity (Klebsiella aerogenes) | Activity (RAW264.7 [2]) | Activity [3] |
| --- | --- | --- | --- | --- | --- | --- |
| CCCCCCC/C=C/C(C)=C/CC/C=C/[C@@H](O)[C@H](CO[C@H]1O[C@H](CO)[C@@H](O)[C@H](O)[C@H]1O)NC(=O)[C@H](O)/C=C/CCCCCCCCCCCCCC [SARCOEHRENOSIDE A] | 47.3% | inactive | inactive | inactive | inactive | inactive |
| CCCCCCCCCCCCCCCCCCC[C@@H](O)C(=O)N[C@@H](CO[C@@H]1O[C@H](CO)[C@@H](O)[C@H](O)[C@H]1O)[C@H](O)/C=C/CC/C=C(\C)CCCCCCCCC [SARCOEHRENOSIDE B] | 46.5% | inactive | inactive | inactive | inactive | inactive |
| CCCCCCCCCCCCCC[C@@H](O)C(=O)N[C@@H](CO[C@@H]1O[C@H](CO)[C@@H](O)[C@H](O)[C@H]1O)[C@H](O)/C=C/CC/C=C(\C)CCCCCCCCC | 20.3% | inactive | inactive | inactive | 64.3% | inactive |
| CCCCCCCCCCCCCCCCCCCC[C@@H](O)C(=O)N[C@@H](CO[C@@H]1O[C@H](CO)[C@@H](O)[C@H](O)[C@H]1O)[C@H](O)/C=C/CC/C=C(\C)CCCCCCCCC | – | inactive | inactive | inactive | – | inactive |
| CCCCCCCCCCCCCCCCCC[C@@H](O)C(=O)N[C@@H](CO[C@@H]1O[C@H](CO)[C@@H](O)[C@H](O)[C@H]1O)[C@H](O)/C=C/CC/C=C(\C)CCCCCCCCC | 25.8% | inactive | inactive | inactive | inactive | inactive |
| O=C(/C=C/c1ccc(O)c(O)c1)OCCc1ccccc1 [CAFFEIC ACID PHENETHYL ESTER] | 1.5% | – | – | – | 70.2% | – |
| CCCCCCCCCCCCC/C=C/[C@@H](O)[C@H](CO)NC(C)=O | 46.9% | inactive | inactive | inactive | 77.2% | inactive |
